Measurements taken from ChEMBL document CHEMBL4406859, “Antitumor and antiviral activities of 4-substituted 1,2,3-triazolyl-2,3-dibenzyl-L-ascorbic acid derivatives” (Eur J Med Chem, 2019).

Key:
A549 = assay: Antiproliferative activity against human A549 cells assessed as reduction in cell viability incubated for 72 hrs by MTT assay; assay type: functional, cell-based; settings: A549, 72 h
Method in brief: (§1)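 Cells (ATCC) grown in DMEM with 10 FBS, penicillin/streptomycin, 2 mM glutamine, 37 °C, 5 CO2. 5000 cells/well seeded; after 24 h, freshly prepared dilutions at five concentrations (0.01–100 μM) added for 72 h. MTT read-out; absorbance converted to percentage growth by NIH formulas. Two experiments in quadruplicate; IC50 by linear regression.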

CFPAC-1 = assay: Antiproliferative activity against human CFPAC-1 cells assessed as reduction in cell viability incubated for 72 hrs by MTT assay; assay type: functional, cell-based; settings: Homo sapiens, CFPAC-1, 72 h; read-out: IC50; method in brief: as §1
HCT-116 = assay: Antiproliferative activity against human HCT116cells assessed as reduction in cell viability incubated for 72 hrs by MTT assay; assay type: functional, cell-based; settings: HCT-116, 72 h; method in brief: as §1
HeLa = assay: Antiproliferative activity against human HeLa cells assessed as reduction in cell viability incubated for 72 hrs by MTT assay; assay type: functional, cell-based; method in brief: as §1
HepG2 = assay: Antiproliferative activity against human HepG2 cells assessed as reduction in cell viability incubated for 72 hrs by MTT assay; assay type: functional, cell-based; settings: HepG2, 72 h; method in brief: as §1
MCF7 = assay: Antiproliferative activity against human MCF7 cells assessed as reduction in cell viability incubated for 72 hrs by MTT assay; assay type: functional, cell-based; settings: MCF7, 72 h; method in brief: as §1
SW-620 = assay: Antiproliferative activity against human SW620 cells assessed as reduction in cell viability incubated for 72 hrs by MTT assay; assay type: functional, cell-based; settings: SW-620, 72 h; method in brief: as §1
HFF = assay: Cytotoxicity against human HFF cells assessed as reduction in cell viability incubated for 72 hrs by MTT assay; assay type: cell-based; method in brief: as §1
[1] = Cytotoxicity against human HELF cells assessed as minimum cytotoxic concentration by observing alteration in cell morphology incubated for 3 days by microscopic analysis; assay type: cell-based; settings: HELF cells
Method in brief: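 Read-out is the minimum cytotoxic concentration (MCC): the lowest compound concentration giving a microscopically detectable change in cell morphology. Measured on confluent human embryonic lung (HEL) fibroblast cultures exposed to a range of compound concentrations.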

Human adenovirus 2 = assay: Antiviral activity against Human adenovirus 2 infected in human HELF cells assessed as reduction in virus-induced cytopathogenicity incubated for 7 days by microscopic analysis; assay type: functional, organism-based; settings: Human mastadenovirus C, 168 h
Human alphaherpesvirus 1 [2] = assay: Antiviral activity against Herpes simplex virus 1 KOS infected in human HELF cells assessed as reduction in virus-induced cytopathogenicity incubated for 7 days by microscopic analysis; assay type: functional, organism-based; settings: Human alphaherpesvirus 1, strain KOS, 168 h
Human alphaherpesvirus 2 = assay: Antiviral activity against Herpes simplex virus 2 G infected in human HELF cells assessed as reduction in virus-induced cytopathogenicity incubated for 7 days by microscopic analysis; assay type: functional, organism-based; settings: Human alphaherpesvirus 2, G, 168 h
Human alphaherpesvirus 1 [3] = assay: Antiviral activity against Herpes simplex virus 1 TK-KOS-ACV infected in human HELF cells assessed as reduction in virus-induced cytopathogenicity incubated for 7 days by microscopic analysis; assay type: functional, organism-based; settings: Human alphaherpesvirus 1, TK-KOS-ACV, 168 h
Human coronavirus 229E = assay: Antiviral activity against Human coronavirus 229E infected in human HELF cells assessed as reduction in virus-induced cytopathogenicity incubated for 7 days by microscopic analysis; assay type: functional, organism-based; settings: 168 h

Which IC50 (A549) does the source give for O=C1O[C@H]([C@@H](O)Cn2cc(-c3cc(F)cc(F)c3)nn2)C(OCc2ccccc2)=C1OCc1ccccc1 here?
Its IC50 is 41.2 µM.

And the IC50 (CFPAC-1)?
The IC50 was 62.4 µM.

What about the IC50 (HCT-116) of the same compound?
The IC50 was 48.2 µM.

And the IC50 (HeLa)?
Its IC50 is 40.8 µM.

And the IC50 (HepG2)?
The IC50 was 11.6 µM.

What about the IC50 (MCF7) of the same compound?
Its IC50 is 27.7 µM.

And the IC50 (SW-620)?
Its IC50 is greater than 100 µM.

And the IC50 (HFF)?
The IC50 was greater than 100 µM.

For O=C1O[C@H]([C@@H](O)Cn2cc(CNS(=O)(=O)c3ccc(F)cc3)nn2)C(OCc2ccccc2)=C1OCc1ccccc1, which IC50 (A549) is on record?
Its IC50 is 22.5 µM.

And the IC50 (CFPAC-1)?
The IC50 was 34.7 µM.

What about the IC50 (HCT-116) of the same compound?
Its IC50 is 22.9 µM.

What about the IC50 (HeLa) of the same compound?
The IC50 was 25 µM.

What about the IC50 (HepG2) of the same compound?
Its IC50 is 18.3 µM.

What about the IC50 (MCF7) of the same compound?
The IC50 was 26.8 µM.

And the IC50 (SW-620)?
The IC50 was 41.1 µM.

And the IC50 (HFF)?
Its IC50 is 0.03 µM.

With Cc1ccc(-c2cn(C[C@H](O)[C@H]3OC(=O)C(OCc4ccccc4)=C3OCc3ccccc3)nn2)cc1 as the compound, how does the IC50 (A549) read?
Its IC50 is 8.69 µM.

And the IC50 (CFPAC-1)?
Its IC50 is greater than 100 µM.

And the IC50 (HCT-116)?
The IC50 was greater than 100 µM.

What about the IC50 (HeLa) of the same compound?
Its IC50 is 25.5 µM.

And the IC50 (HepG2)?
The IC50 was 8.77 µM.

What about the IC50 (MCF7) of the same compound?
Its IC50 is greater than 100 µM.

What about the IC50 (SW-620) of the same compound?
The IC50 was greater than 100 µM.

And the IC50 (HFF)?
Its IC50 is greater than 100 µM.

Which MCC at 72 h [1] does the source give for Cc1cn([C@H]2C[C@H](F)[C@@H](CO)O2)c(=O)[nH]c1=O [ALOVUDINE] here?
Its MCC at 72 h is greater than 250 µM.

What about the EC50 (Human adenovirus 2) of the same compound?
The EC50 was 22 µM.

For O=C1O[C@H]([C@@H](O)Cn2cc(-c3cc(C(F)(F)F)cc(C(F)(F)F)c3)nn2)C(OCc2ccccc2)=C1OCc1ccccc1, which IC50 (A549) is on record?
The IC50 was 28.9 µM.

What about the IC50 (CFPAC-1) of the same compound?
Its IC50 is 66.5 µM.

And the IC50 (HCT-116)?
Its IC50 is 57.2 µM.

And the IC50 (HeLa)?
Its IC50 is 35.5 µM.

And the IC50 (HepG2)?
Its IC50 is 33.8 µM.

What about the IC50 (MCF7) of the same compound?
The IC50 was 45.9 µM.

And the IC50 (SW-620)?
Its IC50 is 49.2 µM.

And the IC50 (HFF)?
The IC50 was 80.7 µM.

For O=C1O[C@H]([C@@H](O)Cn2cc(-c3cccc(O)c3)nn2)C(OCc2ccccc2)=C1OCc1ccccc1, which IC50 (A549) is on record?
Its IC50 is 59.9 µM.

What about the IC50 (CFPAC-1) of the same compound?
Its IC50 is 54.1 µM.

And the IC50 (HCT-116)?
Its IC50 is 42.9 µM.

And the IC50 (HepG2)?
Its IC50 is 62.7 µM.

What about the IC50 (MCF7) of the same compound?
Its IC50 is 51.8 µM.

What about the IC50 (SW-620) of the same compound?
The IC50 was greater than 100 µM.

And the IC50 (HFF)?
Its IC50 is 39 µM.

With O=C1O/C(=C\Cn2cc(-c3cc(C(F)(F)F)cc(C(F)(F)F)c3)nn2)C(OCc2ccccc2)=C1OCc1ccccc1 as the compound, how does the IC50 (A549) read?
The IC50 was greater than 100 µM.

And the IC50 (CFPAC-1)?
Its IC50 is greater than 100 µM.

What about the IC50 (HCT-116) of the same compound?
Its IC50 is greater than 100 µM.

What about the IC50 (HeLa) of the same compound?
Its IC50 is greater than 100 µM.

And the IC50 (HepG2)?
Its IC50 is greater than 100 µM.

And the IC50 (MCF7)?
The IC50 was greater than 100 µM.

What about the IC50 (SW-620) of the same compound?
Its IC50 is greater than 100 µM.

What about the IC50 (HFF) of the same compound?
Its IC50 is greater than 100 µM.

Which results are given for O=C1O[C@H]([C@@H](O)CO)C(O)=C1O [ASCORBIC ACID]?
IC50 (A549): > 100 µM; IC50 (CFPAC-1): > 100 µM; IC50 (HCT-116): > 100 µM; IC50 (HeLa): > 100 µM; IC50 (HepG2): > 100 µM; IC50 (MCF7): > 100 µM; IC50 (SW-620): > 100 µM; IC50 (HFF): > 100 µM

For CCCCc1cn(C/C=C2\OC(=O)C(OCc3ccccc3)=C2OCc2ccccc2)nn1, which IC50 (A549) is on record?
Its IC50 is greater than 100 µM.

And the IC50 (CFPAC-1)?
Its IC50 is 72.5 µM.

What about the IC50 (HCT-116) of the same compound?
Its IC50 is 61.2 µM.

What about the IC50 (HeLa) of the same compound?
Its IC50 is 67.7 µM.

What about the IC50 (HepG2) of the same compound?
The IC50 was 77.1 µM.

And the IC50 (MCF7)?
Its IC50 is 57.2 µM.

And the IC50 (HFF)?
The IC50 was 49.5 µM.

And the MCC at 72 h [1]?
Its MCC at 72 h is 100 µM.

And the EC50 (Human alphaherpesvirus 1 [2])?
The EC50 was greater than 100 µM.

What about the EC50 (Human alphaherpesvirus 2) of the same compound?
The EC50 was 9.45 µM.

What about the EC50 (Human alphaherpesvirus 1 [3]) of the same compound?
Its EC50 is greater than 100 µM.

And the EC50 (Human adenovirus 2)?
The EC50 was 20 µM.

What about the EC50 (Human coronavirus 229E) of the same compound?
Its EC50 is 8.45 µM.

Which results are given for CCCCCc1ccc(-c2cn(C[C@H](O)[C@H]3OC(=O)C(OCc4ccccc4)=C3OCc3ccccc3)nn2)cc1?
IC50 (A549): 6.22 µM; IC50 (CFPAC-1): 9.89 µM; IC50 (HCT-116): 13.8 µM; IC50 (HeLa): 8.39 µM; IC50 (HepG2): 7.46 µM; IC50 (MCF7): 9.01 µM; IC50 (SW-620): 12.2 µM; IC50 (HFF): > 100 µM

Which IC50 (CFPAC-1) does the source give for O=C1O/C(=C\Cn2cc(CCCCl)nn2)C(OCc2ccccc2)=C1OCc1ccccc1 here?
The IC50 was greater than 100 µM.

And the IC50 (HCT-116)?
The IC50 was 66.8 µM.

And the IC50 (HeLa)?
Its IC50 is 66.8 µM.

And the IC50 (HepG2)?
Its IC50 is 81.1 µM.

And the IC50 (MCF7)?
The IC50 was 23.6 µM.

And the IC50 (SW-620)?
Its IC50 is 21.6 µM.

And the IC50 (HFF)?
The IC50 was 94.1 µM.
